Series [1] in a line: Cmax in rat at 5 mg/kg, po. Format: ADME, organism-based. Details: dose 5 mg/kg, route oral. The settings on record: in vivo. In a few lines:
(§1)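 Rat PK study, dosed 1 mg/kg iv plus 10 or 5 mg/kg po. iv vehicle 3% DMSO, 30% solutol, 67% phosphate buffered saline; oral vehicle 50% Tween 80, 40% propylene carbonate, 10% propylene glycol.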

Series [2] is described as follows: Tmax in rat at 5 mg/kg, po. The class given is ADME, organism-based. The settings on record: in vivo. More on the design: dose 5 mg/kg, route oral. The gist of the method: as §1
Series [3] in a line: Inhibition of cytochrome P450. The class given is ADME. In a few lines:
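CYP inhibition assessed against 5 CYP isoforms; IC50 determined.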

The target in series [4] is Histamine H3 receptor (Rattus norvegicus, UniProt Q9QYN8). The series can be described thus: Displacement of [3H]N-alpha-methylhistamine from rat histamine H3 receptor expressed in CHO cells. The class given is cell-based.
Chain of Histamine H3 receptor (Rattus norvegicus, UniProt Q9QYN8) (Q9QYN8 whole entry): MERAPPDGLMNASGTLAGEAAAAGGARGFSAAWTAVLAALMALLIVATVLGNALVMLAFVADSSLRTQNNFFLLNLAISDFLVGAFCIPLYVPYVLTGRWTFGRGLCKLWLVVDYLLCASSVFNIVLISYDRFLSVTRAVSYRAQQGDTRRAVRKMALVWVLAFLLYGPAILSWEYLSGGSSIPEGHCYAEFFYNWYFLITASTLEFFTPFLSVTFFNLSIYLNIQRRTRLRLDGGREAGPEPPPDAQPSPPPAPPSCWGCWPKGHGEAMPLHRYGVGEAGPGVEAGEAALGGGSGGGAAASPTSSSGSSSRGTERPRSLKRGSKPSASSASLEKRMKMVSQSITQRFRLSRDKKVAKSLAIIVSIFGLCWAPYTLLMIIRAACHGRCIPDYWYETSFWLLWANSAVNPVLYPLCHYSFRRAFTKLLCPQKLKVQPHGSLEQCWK
Series [5] in a line: AUC in rat at 5 mg/kg, po. More on the design: dose 5 mg/kg, route oral. The class given is ADME, organism-based. Conditions: plasma. In a few lines: as §1
Series [6] deals with Histamine H3 receptor (Homo sapiens, UniProt Q9Y5N1). The series can be described thus: Displacement of [3H]N-alpha-methylhistamine from human histamine H3 receptor expressed in CHO cells. Format: cell-based.
Chain of Histamine H3 receptor (Homo sapiens, UniProt Q9Y5N1) (Q9Y5N1 whole entry): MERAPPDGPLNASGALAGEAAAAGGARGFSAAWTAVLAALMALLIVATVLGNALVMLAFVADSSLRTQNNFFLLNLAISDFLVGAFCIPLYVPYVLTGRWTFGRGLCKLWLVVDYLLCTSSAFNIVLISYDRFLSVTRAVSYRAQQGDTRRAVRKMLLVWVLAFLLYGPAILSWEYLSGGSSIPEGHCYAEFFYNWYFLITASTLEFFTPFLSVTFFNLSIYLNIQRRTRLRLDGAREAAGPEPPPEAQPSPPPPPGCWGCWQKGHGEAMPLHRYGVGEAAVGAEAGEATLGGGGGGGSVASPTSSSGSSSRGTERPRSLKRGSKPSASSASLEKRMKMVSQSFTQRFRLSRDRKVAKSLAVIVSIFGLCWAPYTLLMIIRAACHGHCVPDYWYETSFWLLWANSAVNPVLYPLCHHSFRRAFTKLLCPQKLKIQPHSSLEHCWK
Series [7] is described as follows: Half life in rat at 1 mg/kg, iv. Format: ADME, organism-based. More on the design: dose 1 mg/kg, route intravenous. The settings on record: in vivo. The gist of the method: as §1
Series [8] deals with Voltage-gated inwardly rectifying potassium channel KCNH2 (Homo sapiens, UniProt Q12809). Briefly: Inhibition of human ERG by patch clamp assay.
Chain of Voltage-gated inwardly rectifying potassium channel KCNH2 (Q12809 whole entry): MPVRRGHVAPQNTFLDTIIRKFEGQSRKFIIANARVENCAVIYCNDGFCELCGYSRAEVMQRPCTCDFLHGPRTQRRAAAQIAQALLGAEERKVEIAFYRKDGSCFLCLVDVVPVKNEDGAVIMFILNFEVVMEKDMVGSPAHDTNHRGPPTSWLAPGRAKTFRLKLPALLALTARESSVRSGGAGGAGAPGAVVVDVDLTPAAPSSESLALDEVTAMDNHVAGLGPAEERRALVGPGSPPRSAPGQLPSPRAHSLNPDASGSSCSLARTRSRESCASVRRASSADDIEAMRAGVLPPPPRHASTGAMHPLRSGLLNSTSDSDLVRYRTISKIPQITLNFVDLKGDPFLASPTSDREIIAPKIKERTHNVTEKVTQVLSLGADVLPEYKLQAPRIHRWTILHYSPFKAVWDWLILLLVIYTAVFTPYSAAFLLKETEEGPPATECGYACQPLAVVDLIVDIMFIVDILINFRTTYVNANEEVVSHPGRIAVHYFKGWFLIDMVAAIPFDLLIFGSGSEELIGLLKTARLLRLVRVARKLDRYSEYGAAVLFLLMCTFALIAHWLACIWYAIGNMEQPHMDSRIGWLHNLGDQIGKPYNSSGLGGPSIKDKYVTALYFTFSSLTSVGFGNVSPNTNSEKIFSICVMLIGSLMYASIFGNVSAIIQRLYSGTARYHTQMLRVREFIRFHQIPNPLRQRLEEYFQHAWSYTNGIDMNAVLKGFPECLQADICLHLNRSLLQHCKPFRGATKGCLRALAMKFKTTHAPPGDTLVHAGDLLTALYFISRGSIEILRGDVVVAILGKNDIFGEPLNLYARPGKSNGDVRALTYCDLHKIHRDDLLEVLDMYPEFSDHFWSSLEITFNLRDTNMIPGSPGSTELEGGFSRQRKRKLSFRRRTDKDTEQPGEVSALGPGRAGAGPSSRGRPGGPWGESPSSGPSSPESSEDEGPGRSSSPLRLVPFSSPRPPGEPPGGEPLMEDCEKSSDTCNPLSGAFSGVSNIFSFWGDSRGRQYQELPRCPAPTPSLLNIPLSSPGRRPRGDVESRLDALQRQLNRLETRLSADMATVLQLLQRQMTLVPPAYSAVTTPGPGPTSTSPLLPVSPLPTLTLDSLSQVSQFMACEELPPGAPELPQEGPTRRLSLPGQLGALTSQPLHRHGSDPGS
A short description of series [9]: Oral bioavailability in rat at 5 mg/kg. The class given is ADME, organism-based. Conditions: in vivo. In a few lines: as §1
The nature of series [10]: Clearance in rat at 1 mg/kg, iv. The class given is ADME, organism-based. Details: dose 1 mg/kg, route intravenous. Conditions: in vivo. The gist of the method: as §1
Series [11] can be described thus: Volume of distribution in rat at 1 mg/kg, iv. Format: ADME, organism-based. Details: dose 1 mg/kg, route intravenous. The settings on record: in vivo. In a few lines: as §1
A short description of series [12]: Ratio of drug level in brain to plasma in rat at 10 mg/kg, ip after 6 hrs. The class given is ADME, organism-based. Details: dose 10 mg/kg, route intraperitoneal. The settings on record: read-out: BPR. The gist of the method:
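Brain and plasma levels measured in rat 6 h after a 10 mg/kg ip dose; value is brain/plasma ratio.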

Series [13] in a line: AUC in po dosed rat. The class given is ADME, organism-based. Conditions: plasma.
For series [14], the system named is Rattus norvegicus. Briefly: AUC in po dosed rat assessed as 5-[4-(1-cyclobutyl-piperidin-4-yloxy)-phenyl]-6-methyl-2H-pyridazin-3-one level. The class given is ADME, organism-based, Plasma. Conditions: in vivo.
Series [15] in a line: Cmax in po dosed rat. More on the design: route oral. The settings on record: in vivo. Format: ADME, organism-based.
Series [16] in a line: Oral bioavailability in rat. Format: ADME, organism-based. Conditions: in vivo. In a few lines: as §1
Series [17] relates to Rattus norvegicus. Briefly: Cmax in po dosed rat assessed as 5-[4-(1-cyclobutyl-piperidin-4-yloxy)-phenyl]-6-methyl-2H-pyridazin-3-one level. The class given is ADME, organism-based. Details: route oral. Conditions: in vivo.
The nature of series [18]: Half life in dog liver microsomes. Format: ADME, Canis lupus familiaris, Microsome. In a few lines:
(§2)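 Stability in liver microsomes from rat, dog or human; half-life (min) determined.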

The nature of series [19]: Half life in rat liver microsomes. Format: ADME, Microsome. In a few lines:
as §2

Series [20] in a line: Half life in human liver microsomes. The class given is ADME, Microsome. The gist of the method:
as §2

Series [21] is described as follows: Cmax in rat at 10 mg/kg, po. The class given is ADME, organism-based. More on the design: dose 10 mg/kg, route oral. The settings on record: in vivo. The gist of the method:
as §1

Series [22] is described as follows: Tmax in rat at 10 mg/kg, po. The class given is ADME, organism-based. More on the design: dose 10 mg/kg, route oral. Conditions: in vivo. In a few lines: as §1
Series [23] is described as follows: AUC in rat at 10 mg/kg, po. The class given is ADME, organism-based. Details: dose 10 mg/kg, route oral. Conditions: plasma. The gist of the method:
as §1

The target of series [24] is Histamine H1 receptor (Homo sapiens) (UniProt P35367). Briefly: Inhibition of human histamine H1 receptor at 10 uM. The gist of the method:
(§3)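 Selectivity screen against human H1, H2 and H4 receptors; percent inhibition at 10 µM.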

The target in series [25] is Histamine H4 receptor (Homo sapiens) (UniProt Q9H3N8). Briefly: Inhibition of human histamine H4 receptor at 10 uM. The gist of the method:
as §3

The target in series [26] is T1, Muscarinic acetylcholine receptor M2 (Homo sapiens, UniProt P08172).
T1 sequence (P08172 whole entry): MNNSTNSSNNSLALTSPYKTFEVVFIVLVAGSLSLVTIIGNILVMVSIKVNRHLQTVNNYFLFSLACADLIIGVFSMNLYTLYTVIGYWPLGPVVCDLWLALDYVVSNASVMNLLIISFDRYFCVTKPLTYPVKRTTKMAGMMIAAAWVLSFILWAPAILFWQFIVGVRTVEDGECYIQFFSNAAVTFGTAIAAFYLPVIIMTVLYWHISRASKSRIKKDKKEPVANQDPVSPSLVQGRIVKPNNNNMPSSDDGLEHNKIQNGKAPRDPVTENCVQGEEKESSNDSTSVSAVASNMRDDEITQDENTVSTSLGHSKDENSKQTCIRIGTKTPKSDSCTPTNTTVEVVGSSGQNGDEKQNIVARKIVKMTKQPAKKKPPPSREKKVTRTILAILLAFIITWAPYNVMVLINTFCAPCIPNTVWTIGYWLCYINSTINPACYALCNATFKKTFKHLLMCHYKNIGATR
The series can be described thus: Inhibition of muscarinic M2 receptor.

In series [27] the target is Histamine H2 receptor (Homo sapiens) (UniProt P25021). The series can be described thus: Inhibition of human histamine H2 receptor at 10 uM. In a few lines: as §3
Chain of Histamine H2 receptor (Homo sapiens) (P25021 whole entry): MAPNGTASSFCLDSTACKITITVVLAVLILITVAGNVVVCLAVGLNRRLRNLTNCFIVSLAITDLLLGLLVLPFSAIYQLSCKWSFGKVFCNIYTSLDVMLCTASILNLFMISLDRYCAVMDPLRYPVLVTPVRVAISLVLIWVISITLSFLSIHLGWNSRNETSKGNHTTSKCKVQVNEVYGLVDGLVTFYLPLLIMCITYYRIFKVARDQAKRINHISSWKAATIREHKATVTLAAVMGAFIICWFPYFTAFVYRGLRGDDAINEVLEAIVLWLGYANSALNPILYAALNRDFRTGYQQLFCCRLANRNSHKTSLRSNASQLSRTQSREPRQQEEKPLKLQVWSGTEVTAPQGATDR

pIC50, pKi: −log10 of the molar value.

Chain of Histamine H4 receptor (Homo sapiens) (Q9H3N8 whole entry): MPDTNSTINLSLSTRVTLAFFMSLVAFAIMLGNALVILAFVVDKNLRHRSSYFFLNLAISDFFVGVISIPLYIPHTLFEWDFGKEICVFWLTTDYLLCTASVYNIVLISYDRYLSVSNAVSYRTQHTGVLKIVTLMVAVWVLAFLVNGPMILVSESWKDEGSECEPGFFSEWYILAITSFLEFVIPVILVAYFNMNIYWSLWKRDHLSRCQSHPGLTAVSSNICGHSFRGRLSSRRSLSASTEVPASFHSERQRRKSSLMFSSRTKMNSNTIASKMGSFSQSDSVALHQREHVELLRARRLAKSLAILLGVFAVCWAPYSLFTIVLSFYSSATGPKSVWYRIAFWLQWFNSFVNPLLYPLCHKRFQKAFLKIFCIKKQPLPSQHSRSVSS
Chain of Histamine H1 receptor (Homo sapiens) (P35367 whole entry): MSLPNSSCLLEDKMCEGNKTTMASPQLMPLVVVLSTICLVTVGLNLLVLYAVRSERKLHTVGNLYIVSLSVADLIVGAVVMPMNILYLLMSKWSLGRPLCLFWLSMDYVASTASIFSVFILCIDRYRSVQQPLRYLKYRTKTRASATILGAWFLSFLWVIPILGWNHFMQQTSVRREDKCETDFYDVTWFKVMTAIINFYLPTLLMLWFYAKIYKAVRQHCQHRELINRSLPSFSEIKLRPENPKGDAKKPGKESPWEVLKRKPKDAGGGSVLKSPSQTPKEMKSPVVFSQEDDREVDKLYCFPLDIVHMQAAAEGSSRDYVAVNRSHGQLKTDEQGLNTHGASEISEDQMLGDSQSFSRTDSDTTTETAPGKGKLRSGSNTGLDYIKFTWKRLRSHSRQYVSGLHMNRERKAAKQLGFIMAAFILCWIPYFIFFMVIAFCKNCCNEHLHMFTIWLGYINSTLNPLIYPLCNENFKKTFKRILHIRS

`Cc1cccc(-n2nc(C)c(-c3ccc(OC4CCN(C5CCC5)CC4)cc3)cc2=O)n1` returned a Cmax in [1] of 332 ng/mL. In addition, the Tmax in series [2] stood at 2 h. For the same compound, the pIC50 in [3] and in series [8] was less than 4.52 throughout. In addition, the pKi in series [4] was 8.00; in series [6], 8.40. Moreover, in [5], the AUC was found to be 1270 ng·h/mL. The compound further had a half-life in series [7] of 1.1 h. In series [9], this compound yielded a bioavailability of 20%. The clearance in series [10] stood at 16 mL/min/kg. Further, the distribution volume (Vd) in series [11] amounted to 1.7 L/kg. The Kp at 6 h in series [12] was 1.6.

Turning to `Cc1nn(-c2ccsc2)c(=O)cc1-c1ccc(OC2CCN(C3CCC3)CC2)cc1`, the figures for the pKi in [4] and in series [6] were 8.10 and 8.52, respectively.

`Cc1cccnc1-n1nc(C)c(-c2ccc(OC3CCN(C4CCC4)CC3)cc2)cc1=O` returned a Cmax in series [1] of 505 ng/mL. The Tmax in series [2] was found to be 2.3 h. The pIC50 in series [3] and in series [8] was less than 4.52 each time. Further, the figures for the pKi in series [4] and in series [6] were 7.77 and 8.22, respectively. The same compound yielded an exposure (AUC) in series [5] of 1860 ng·h/mL. This compound also showed a half-life in series [7] of 1.1 h. In series [9], this compound yielded a bioavailability of 23%. Further, the clearance in series [10] is 11 mL/min/kg. In addition, in [11], the Vd is 1.1 L/kg. Further, the Kp at 6 h in series [12] came to 1.

Regarding `Cc1nn(C)c(=O)cc1-c1ccc(OC2CCN(C3CCC3)CC2)cc1`, the figures for the AUC in series [13] and in [14] were 337 ng·h/mL and 320 ng·h/mL, respectively. Also, the maximum concentration (Cmax) was 107 ng/mL in series [15] and 68 ng/mL in [17]. Also, in series [16], the bioavailability amounted to 19%. In [3], this compound had a pIC50 of less than 4.52. Also, the pKi in [4] was 8.10; in series [6], 8.40. In addition, the half-life in series [18], in series [19] and in series [20] was more than 0.667 h throughout.

In series [16], `O=c1cc(-c2ccc(OC3CCN(C4CCC4)CC3)cc2)cn[nH]1` displayed a bioavailability of 21%. For the same compound, the negative logarithm of the Ki (pKi) in series [4] and in series [6] was 8.70 throughout. This compound also had a pIC50 in [8] of 5.70.

In the case of `C[C@@H]1CCCN1CCCOc1ccc(-c2cn[nH]c(=O)c2)cc1`, in [21], the peak concentration (Cmax) was 446 ng/mL. Moreover, the negative logarithm of the Ki (pKi) was 8.07 in series [4] and 8.55 in series [6]. The time of peak concentration (Tmax) in series [22] amounted to 2 h. For the same compound, the Vd in series [11] stood at 0.8 L/kg. The compound further registered an area under the curve (AUC) in [23] of 4210 ng·h/mL. For the same compound, in series [12], the Kp at 6 h turned out to be 1.8.

In [1], `Cc1nn(-c2ccccn2)c(=O)cc1-c1ccc(OC2CCN(C3CCC3)CC2)cc1` had a Cmax of 287 ng/mL. Moreover, the inhibition in [24], in series [25] and in series [27] was less than 30% each time. Further, the Tmax in series [2] was found to be 3.2 h. Besides, the pIC50 in [3] was less than 4.52; in series [26] it was 6.47. Besides, the results for the pKi in [4] and in series [6] were 8.05 and 8.52, respectively. Moreover, the area under the curve (AUC) in series [5] came to 1500 ng·h/mL. Moreover, the half-life was 1.3 h in series [7], more than 0.667 h in [18], more than 0.667 h in series [19] and more than 0.667 h in series [20]. This compound yielded a bioavailability in series [9] of 22%. Further, in [10], the clearance was 13 mL/min/kg. Besides, the Vd in series [11] came out at 1.4 L/kg. Moreover, in series [12], the Kp at 6 h is 1.6.

Turning to `CC1=NNC(=O)CC1c1ccc(OC2CCN(C3CCC3)CC2)cc1` (centres undefined), the exposure (AUC) was found to be 370 ng·h/mL in series [13] and 152 ng·h/mL in series [14]. Also, the Cmax in series [15] was 73 ng/mL; in series [17], 34 ng/mL. The same compound yielded a bioavailability in series [16] of 6%. The negative-log IC50 (pIC50) in [3] was less than 4.52. In addition, the pKi is 7.89 in series [4] and 7.82 in series [6]. Further, the half-life in series [18], in series [19] and in [20] was more than 0.667 h each time.

For the compound `O=c1cc(-c2ccc(OC3CCN(C4CCC4)CC3)nc2)cn[nH]1`, the pKi is 7.70 in [4] and 7.85 in series [6].

Values taken from ChEMBL document CHEMBL1944524, “Synthesis and structure-activity relationship of 5-pyridazin-3-one phenoxypiperidines as potent, selective histamine H(3) receptor inverse agonists” (Bioorg Med Chem Lett, 2012).
